Series [1] relates to Acinetobacter baumannii. In words: Antibacterial activity against Acinetobacter baumannii ATCC 19606 after 18 to 20 hrs by microbroth dilution method. The format is functional. A digest of the protocol:
(§1)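 CLSI microbroth dilution, adapted. Mid-log bacteria, 2 × 10^6 CFU/mL in Mueller-Hinton broth, mixed 1:1 with MH broth holding peptide in serial 2-fold dilutions in 20% ethanol (0.75-48 μM). Incubated 18-20 h at 37 °C; growth read as A600. MIC is the lowest concentration giving 100% growth inhibition.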

Series [2] has as its system Acinetobacter junii. The series can be described thus: Antibacterial activity against […] Acinetobacter junii RT-4 after 18 to 20 hrs by microbroth dilution method. It counts as functional. A digest of the protocol:
as §1

The subject of series [3] is Enterococcus faecalis. In words: Antibacterial activity against Enterococcus faecalis ATCC 29212 after 18 to 20 hrs by microbroth dilution method. The format is functional. The procedure, abridged:
as §1

Series [4] has as its system Escherichia coli. The series can be described thus: Antibacterial activity against Escherichia coli ATCC 25922 after 18 to 20 hrs by microbroth dilution method. The format is functional. The procedure, abridged:
as §1

In series [5] the test system is Escherichia coli. In words: Antibacterial activity against Escherichia coli D21 after 18 to 20 hrs by microbroth dilution method. The format is functional. The procedure, abridged:
as §1
On the technique in general: In broth dilution the organism is exposed to a series of concentrations in liquid medium.

The test system of series [6] is Pseudomonas syringae. In words: Antibacterial activity against Pseudomonas syringae pv tobaci after 18 to 20 hrs by microbroth dilution method. The format is functional. A digest of the protocol:
as §1

The test system of series [7] is Pseudomonas aeruginosa. In words: Antibacterial activity against Pseudomonas aeruginosa ATCC 15692 after 18 to 20 hrs by microbroth dilution method. The format is functional. The procedure, abridged:
as §1

For series [8], the system named is Pseudomonas aeruginosa. In words: Antibacterial activity against Pseudomonas aeruginosa ATCC 27853 after 18 to 20 hrs by microbroth dilution method. It counts as functional. A digest of the protocol: as §1
In series [9] the test system is Yersinia pseudotuberculosis. In words: Antibacterial activity against Yersinia pseudotuberculosis YPIII after 18 to 20 hrs by microbroth dilution method. It counts as functional. The procedure, abridged: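 Broth microdilution adapted from CLSI. Mid-log bacteria at 2 × 10^6 CFU/mL in Mueller-Hinton broth were mixed 1:1 with MH broth containing peptide in serial 2-fold dilutions (peptide in 20% ethanol), 0.75-48 μM. Plates were incubated 18-20 h at 37 °C and growth was read as A600. MIC is the concentration giving 100% growth inhibition.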

Series [10] has as its system Priestia megaterium. In words: Antibacterial activity against Bacillus megaterium Bm11 after 18 to 20 hrs by microbroth dilution method. It counts as functional. A digest of the protocol:
as §1

Series [11] has as its system Staphylococcus aureus. In words: Antibacterial activity against Staphylococcus aureus ATCC 25923 after 18 to 20 hrs by microbroth dilution method. It counts as functional. A digest of the protocol:
as §1

The subject of series [12] is Staphylococcus aureus. In words: Antibacterial activity against Staphylococcus aureus Cowan I after 18 to 20 hrs by microbroth dilution method. The format is functional. A digest of the protocol:
as §1

Series [13] relates to Staphylococcus capitis. The series can be described thus: Antibacterial activity against Staphylococcus capitis after 18 to 20 hrs by microbroth dilution method. The format is functional. A digest of the protocol:
as §1

Series [14] has as its system Staphylococcus epidermidis. The series can be described thus: Antibacterial activity against Staphylococcus epidermidis ATCC 12228 after 18 to 20 hrs by microbroth dilution method. The format is functional. The procedure, abridged: as §1
Series [15] concerns Streptococcus pyogenes. The series can be described thus: Antibacterial activity against Streptococcus pyogenes ATCC 21547 after 18 to 20 hrs by microbroth dilution method. It counts as functional. A digest of the protocol: as §1
Series [16] concerns Candida albicans. The series can be described thus: Antifungal activity against Candida albicans ATCC 10231 after 18 to 20 hrs by microbroth dilution method. It counts as functional. The procedure, abridged:
(§2)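 Yeasts tested by adapted CLSI microbroth dilution in Winge medium. Peptide given in serial 2-fold dilutions (0.75-48 μM, made in 20% ethanol). Incubation 18-20 h at 30 °C, read at A600. MIC taken as the concentration giving complete (100%) growth inhibition.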

In series [17] the test system is Schizosaccharomyces pombe. The series can be described thus: Antifungal activity against Schizosaccharomyces pombe after 18 to 20 hrs by microbroth dilution method. It counts as functional. A digest of the protocol:
as §2

Series [18] deals with Saccharomyces cerevisiae. The series can be described thus: Antifungal activity against Saccharomyces cerevisiae after 18 to 20 hrs by microbroth dilution method. The format is functional. The procedure, abridged: as §2
The nature of series [19]: Toxicity in human erythrocytes assessed as hemolysis at 24 uM after 40 mins. The format is cell-based, Erythrocyte. Conditions: read-out: Activity. The procedure, abridged:
(§3)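 Human red blood cells suspended in 0.9% (w/v) NaCl and incubated 40 min at 37 °C with gentle mixing with serial 2-fold peptide dilutions (peptide predissolved in 20% ethanol). Spun 5 min at 900g; supernatant read at 415 nm. Cells lysed in distilled water set the 100% lysis reference.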

The nature of series [20]: Toxicity in human erythrocytes assessed as hemolysis at 12 uM after 40 mins. It counts as cell-based, Erythrocyte. Conditions: read-out: Activity. The procedure, abridged:
as §3

Series [21] can be described thus: Toxicity in human erythrocytes assessed as hemolysis at 6 uM after 40 mins. It counts as cell-based, Erythrocyte. As to conditions: read-out: Activity. A digest of the protocol: as §3
The nature of series [22]: Toxicity in human erythrocytes assessed as hemolysis at 3 uM after 40 mins. The format is cell-based, Erythrocyte. Conditions: read-out: Activity. The procedure, abridged: as §3
The nature of series [23]: Toxicity in human erythrocytes assessed as hemolysis at 1.5 uM after 40 mins. The format is cell-based, Erythrocyte. Conditions: read-out: Activity. A digest of the protocol: as §3

Molecules are shown by their SMILES. ≈ marks a conversion by molar mass, not a printed value.

In general, MIC refers to the smallest concentration in the dilution series that meets the test's criterion for growth inhibition. With `CC[C@H](C)[C@H](NC(=O)[C@H](CCCNC(=N)N)NC(=O)[C@H]1CCCN1C(=O)[C@H](CC(C)C)NC(=O)[C@H](Cc1ccccc1)NC(=O)[C@H](CCCCN)NC(=O)[C@H](CO)NC(=O)[C@H](Cc1ccccc1)NC(=O)[C@H](Cc1c[nH]c2ccccc12)NC(=O)[C@@H]1CCCN1C(=O)[C@@H](NC(=O)[C@@H](N)Cc1ccccc1)C(C)C)C(=O)N[C@@H](CC(C)C)C(N)=O`, the MIC in [1] is 48 µM (≈ 79.2 µg/mL); in series [2], 24 µM (≈ 39.6 µg/mL); in [3] it was 48 µM (≈ 79.2 µg/mL); in series [4] it was 24 µM (≈ 39.6 µg/mL); in series [5], 48 µM (≈ 79.2 µg/mL); in series [6] it was above 48 µM. For the same compound, the MIC is above 48 µM in series [7]; above 48 µM in series [8]; 24 µM (≈ 39.6 µg/mL) in [9]; 3 µM (≈ 4.95 µg/mL) in series [10]; 48 µM (≈ 79.2 µg/mL) in series [11]; 24 µM (≈ 39.6 µg/mL) in series [12]. The MIC came out at 24 µM (≈ 39.6 µg/mL) in series [13]; 12 µM (≈ 19.8 µg/mL) in series [14]; 24 µM (≈ 39.6 µg/mL) in series [15]; 24 µM (≈ 39.6 µg/mL) in [16]; 12 µM (≈ 19.8 µg/mL) in [17]; 12 µM (≈ 19.8 µg/mL) in series [18]. Moreover, the hemolysis at 40 min, 24 µM in [19] amounted to 2.5%. In addition, in [20], the hemolysis at 40 min, 12 µM worked out at 2%. Moreover, the hemolysis at 40 min, 6 µM in [21] is 0.6%. The hemolysis at 40 min, 3 µM in series [22] was found to be 1.5%. For the same compound, the hemolysis at 40 min, 1.5 µM in series [23] is 0.4%.

(Values after ChEMBL document CHEMBL1687913, “Structure-activity relationship, conformational and biological studies of temporin L analogues” (J Med Chem, 2011).)
